RGS4 pot: RGS4 potentiators or activators, primary screen, cell-based, HEK293 M3R inducible RGS4, calcium flux. carbachol calcium flux Fluo4; active compounds read low. B-score at 10 µM. hit rate 0.92% among 310,000;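 active means B-score of the integrated calcium signal more than 4 SD below the library mean, with starting fluorescence not abnormally high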;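 further: negative B-score means reduced calcium response which marks RGS4 activation or potentiation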
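Assay system: HEK293 FlpIn-TREx cells, stable M3R, doxycycline-inducible RGS4 / Probe or stimulus: carbachol, ECmax concentration / Times: overnight RGS4 induction, 30 min dye load 37 °C, 20 min compound RT / Signal: kinetic calcium fluorescence imaging with Fluo4-AM dye, 2 µM / Measure: Agonist-evoked peak-minus-minimum fluorescence over baseline, integrated ratio, B score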
MrgX1 antagonist: antagonists of human MrgX1 receptor, primary screen, HEK293 cells, Fluo-4 calcium flux | Mas-related G-protein coupled receptor member X1 (Homo sapiens), Q96LB2 | BAM8-22 antagonism; active compounds read low | B-score at 10 µM | hit rate 1.3% among 310,000;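 active means calcium-response B-score plate-corrected more than 3 library SD below zero, starting fluorescence within 5 deviations, no agonist response on first addition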;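 further: peak minus trough fluorescence over baseline after final BAM8-22 challenge near maximal dose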
Target sequence (Q96LB2 whole entry, looked up): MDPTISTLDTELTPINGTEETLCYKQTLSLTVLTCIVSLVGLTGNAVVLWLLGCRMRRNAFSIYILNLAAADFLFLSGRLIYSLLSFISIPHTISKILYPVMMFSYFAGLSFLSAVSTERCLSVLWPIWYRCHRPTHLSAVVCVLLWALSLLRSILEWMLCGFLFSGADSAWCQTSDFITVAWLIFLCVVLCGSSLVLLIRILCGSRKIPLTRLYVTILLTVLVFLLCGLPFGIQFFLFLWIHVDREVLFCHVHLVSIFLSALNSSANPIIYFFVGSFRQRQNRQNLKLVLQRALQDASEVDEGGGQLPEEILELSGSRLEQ
MrgX1 PAM: positive allosteric modulators of MrgX1, primary screen, HEK293 cells, Fluo-4 calcium flux; FDSS; active compounds read high; B-score at 10 µM; AID 588675, 2011; hit rate 0.63% among 310,000;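 active means plate-corrected calcium response at least 3 library SD above typical, normal starting fluorescence, not activating the receptor alone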;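 further: compound read alongside a low EC10 to EC30 dose of BAM8-22 agonist; peak minus trough fluorescence over baseline measured at the second addition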
MrgX1 ag: agonists of human MrgX1 receptor, primary screen, HEK293 cells, Fluo-4 calcium flux. Mas-related G-protein coupled receptor member X1 (Homo sapiens), Q96LB2. Fluo-4 calcium fluorescence, agonist mode; active compounds read high. B-score at 10 µM. hit rate 0.44% among 310,000;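 active means calcium response B-score plate-corrected fluorescence ratio at least 3 library SD, with starting fluorescence B-score inside 5 SD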
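times = overnight plating, then 30 min 37 °C plus 30 min room-temperature dye loading | assay system = stable human MrgX1 HEK293 cell line | input = fifteen thousand cells per well | signal = kinetic calcium dye fluorescence, Fluo-4 NW | dosing = compound delivered in addition one of three | read-out = B-scored fluorescence response ratio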
RGS4 block: RGS4 inhibitors, primary screen, cell-based, HEK293 M3R inducible RGS4, calcium flux. B-score at 10 µM. AID 463165, 2010. Fluo-4 calcium flux; active compounds read high; triggered by carbachol at its EC20. Regulator of G-protein signaling 4 (Homo sapiens), P49798. hit rate 0.45% among 310,000;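 active means B-score, a plate-corrected calcium signal, over three deviations above library mean, with baseline fluorescence within five deviations of library mean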;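 further: RGS4 expression induced by doxycycline in cells with stable M3 receptor; B-score is computed from the integrated fluorescence ratio over baseline after carbachol; higher B-score means a larger calcium signal and so more RGS4 inhibition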
Target sequence (P49798 whole entry, looked up): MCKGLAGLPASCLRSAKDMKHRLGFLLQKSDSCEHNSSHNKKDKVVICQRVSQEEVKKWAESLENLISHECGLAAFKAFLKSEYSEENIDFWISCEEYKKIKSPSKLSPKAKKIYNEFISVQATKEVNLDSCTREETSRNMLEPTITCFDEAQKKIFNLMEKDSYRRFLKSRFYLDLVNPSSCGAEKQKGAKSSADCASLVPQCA
MrgX1 antag conf: MrgX1 receptor antagonists, duplicate retest, confirmation, HEK293 cells, Fluo-4 calcium flux | shares compounds with MrgX1 antagonist | BAM8-22 calcium flux; active compounds read low | remaining BAM8-22 calcium response % of control (active compounds read low), % at 10 µM | hit rate 19% among 2,300;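 active means remaining agonist calcium response no higher than 100% minus 3 SD of agonist-only control wells, with starting fluorescence near control levels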;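 further: agonist BAM8-22 given at a near maximal EC90 to ECmax level; peak minus minimum fluorescence divided by baseline after agonist addition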
HEK293 Ca flux: nonspecific calcium signal in parental HEK293, confirmation, counter-screen for MrgX1 antagonist project, parental HEK293 cells, Fluo-4 calcium flux. shares compounds with MrgX1 antagonist. Fluo-4 calcium fluorescence, FDSS. fluorescence ratio F(max-min)/F0 at 10 µM. hit rate 2% among 4,000. AID 624111, 2012;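 active means duplicate-averaged calcium fluorescence ratio at least three times the standard deviation of buffer wells, a nonspecific response in parental cells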
HEK293 Ca counter: calcium response in parental HEK293 cells, primary screen, counter-screen for MrgX1 allosteric activator project, cell-based, Fluo-4 calcium flux, duplicate. Fluo-4 fluorescence ratio; active compounds read high. AID 624114, 2012. hit rate 0.4% among 4,000. shares compounds with MrgX1 antagonist. fluorescence ratio F(max-min)/F0 at 10 µM;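 active means calcium fluorescence ratio, averaged over duplicates, at least 3 SD of the buffer-well ratio, meaning a nonspecific response in receptor-free cells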;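 further: untransfected parental HEK293 lacking MrgX1 used as counterscreen for MrgX1 allosteric activators; fluorescence change taken during the second addition on a kinetic imager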
HEK293 Ca cntr2: calcium response in parental HEK293 cells, primary screen, counter-screen for MrgX1 agonist project, cell-based, Fluo-4 calcium flux, duplicate, agonist mode | fluorescence ratio F(max-min)/F0 at 10 µM | Fluo-4 calcium fluorescence (FDSS); active compounds read high | shares compounds with MrgX1 antagonist | AID 624115, 2012 | hit rate 8.7% among 4,000;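 active means calcium fluorescence ratio at least three times the spread of buffer wells, meaning a non-specific response in parental cells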
* = called active by the depositor; i = inactive; · = not tested or not shown. The list is not random: actives were taken first. Their share in the collection is about 3.5%.

SMILES	RGS4 pot	MrgX1 antagonist	MrgX1 PAM	MrgX1 ag	RGS4 block	MrgX1 antag conf	HEK293 Ca flux	HEK293 Ca counter	HEK293 Ca cntr2
CCCC(c1nnnn1C1CCCC1)N1CCN(c2ccccc2F)CC1 (stereo not given)	·	i	i	i	·	·	·	·	·
Cc1cccc(-n2ncc3c2CCCC3NC(=O)C2CCOCC2)c1C (stereo not given)	i	-5.2*	i	i	i	74%*	i	i	i
Cc1cccc(-n2nnc(C(=O)NCc3ccccc3)c2N)c1	i	-8.4*	i	i	i	i	i	i	i
O=S(=O)(c1ccc(N2CCOCC2)nc1)N(Cc1ccccn1)Cc1ccccn1	i	i	i	i	i	·	·	·	·
Cn1c(=O)c2c(ncn2CCN(CCO)Cc2ccccc2)n(C)c1=O	i	-6.7*	i	i	i	81%*	i	i	i
CSc1n[nH]c(NC(C)=O)n1	i	i	i	i	i	·	·	·	·
CCn1c(/C=C/c2c(C)[nH]c3ccccc23)nc2ccccc2c1=O	i	-5.3*	i	i	i	i	i	i	i
C=CCn1c(SCC(=O)Nc2cc(C)on2)nnc1C1COc2ccccc2O1 (stereo not given)	i	-6.1*	i	i	i	85%*	i	i	i
CN(C)CCCSc1nc2ccccc2s1	i	-7.1*	i	i	i	69%*	i	i	i
COc1ccc(Nc2oc(-c3ccc(OC)cc3)nc2C#N)cc1	i	-5.8*	i	i	i	i	i	i	i
CCN(CC(=O)NC1CCS(=O)(=O)C1)S(=O)(=O)c1cc(C)ccc1C (stereo not given)	i	i	i	i	i	·	·	·	·
COc1ccc(N=Cc2oc3ccc4ccccc4c3c2O)cc1	i	-5.1*	i	i	i	51%*	i	i	i
Cc1nonc1OCCNCc1c(C(=O)N(C)C)nc2ccc(Cl)cn12	i	i	i	i	i	·	·	·	·
CC(=O)Nc1cccc2c1C(=O)N(c1ccc(OC(C)=O)cc1)C2=O	i	i	i	i	i	·	·	·	·
CN(CC(=O)Nc1ccc(Cl)cc1)CC(=O)Nc1cccc(Br)c1	i	i	i	i	i	·	·	·	·
COc1ccccc1NC(=O)Nc1nc(CC(=O)NCc2c(F)cccc2F)cs1	i	i	i	i	i	·	·	·	·
Cc1cc(C)nc(NC(=S)Nc2ccc(Br)cc2Cl)c1	i	i	i	i	i	·	·	·	·
CC1=CC(C)(C)N2C(=O)C3(C(C#N)=C(N)OC4=C3C(=O)CC(C)(C)C4)c3cccc1c32 (stereo not given)	i	·	·	·	i	·	·	·	·
COc1ccc(CCNc2ncnc3c2oc2ccccc23)cc1OC	i	-4.6*	i	i	i	43%*	i	i	i
O=C(O)c1ccc(/C=N/NC(=O)c2ccc(NS(=O)(=O)c3cccs3)cc2)cc1	i	i	i	i	i	·	·	·	·
COc1ccc(N=Cc2c(OC)ccc3ccccc23)cc1	i	i	i	i	i	·	·	·	·
O=C(Cn1cnc2ccccc2c1=O)NCCC(=O)Nc1ccc(F)cc1	i	i	i	i	i	·	·	·	·
Cc1cccc(COc2ccccc2C(=O)NC2CCC(O)CC2)c1 (stereo not given)	i	-10*	i	i	i	i	i	i	i
O=C(C1CCN(S(=O)(=O)c2ccc(F)cc2)CC1)N1CCCC(C(F)(F)F)C1 (stereo not given)	i	i	i	i	i	·	·	·	·
Cc1ccccc1NC(=O)CCN1CCN(Cc2ccccc2)CC1	i	i	i	i	i	·	·	·	·
SMILES	RGS4 pot	MrgX1 antagonist	MrgX1 PAM	MrgX1 ag	RGS4 block	MrgX1 antag conf	HEK293 Ca flux	HEK293 Ca counter	HEK293 Ca cntr2
COc1ccc(Cc2nnc(NS(C)(=O)=O)s2)cc1	i	-6.4*	i	i	i	i	i	i	i
COc1cc(OC)c(/C=C2\SC(=O)N(CC(=O)Nc3ccccc3F)C2=O)c(OC)c1	i	i	i	i	i	·	·	·	·
O=C(NC1CCCCC1)N1CCN(c2ccccc2Cl)CC1	i	i	i	i	i	·	·	·	·
O=C(NC(=S)N(CCc1ccccc1)CCc1ccccc1)c1ccco1	i	i	i	i	i	·	·	·	·
c1cncc(-c2nnc3n2N=C(c2cccs2)CS3)c1	i	-4.7*	i	i	i	i	i	i	i
O=C(CSCc1nc2ccccc2[nH]1)Nc1ccc2ccccc2c1	i	-4.9*	i	i	i	i	i	i	i
S=C(Nc1ccccc1)Nc1ccc(Br)cc1	i	-7.3*	i	i	i	69%*	i	i	i
O=C(Nc1nc(-c2ccccc2)cs1)c1ccc2c(=O)n3c(nc2c1)CCCCC3	i	-12*	i	i	i	9.6%*	i	i	i
CC(C)N1CC23C=CC(O2)C(C(=O)OCc2ccccc2)C3C1=O (stereo not given)	i	-5*	i	i	i	i	i	i	i
Cc1nc2cc(C(=O)NCc3ccc4c(c3)OCO4)ccc2n1-c1ccc(Br)cc1	i	-4.8*	i	i	i	i	i	i	i
COc1cccc(C2=CC(c3ccccc3)n3nnnc3N2)c1 (stereo not given)	i	-5.6*	i	i	i	i	i	i	i
CSc1ccccc1NS(=O)(=O)c1cccc2nonc12	i	i	i	i	i	·	·	·	·
Cc1ccc(NC(=O)Cn2nc(C(=O)O)c3ccccc3c2=O)c([N+](=O)[O-])c1	i	i	i	i	i	·	·	·	·
N#Cc1nc(-c2cccs2)oc1NCc1ccccc1	i	i	i	i	i	·	·	·	·

Bioassay records: PubChem, Johns Hopkins Ion Channel Center
